Laboratory results from ChEMBL document CHEMBL2169863, “Discovery, structure-activity relationship, and biological evaluation of noninhibitory small molecule chaperones of glucocerebrosidase” (J Med Chem, 2012).
Residue numbers refer to the chain shown, from its start. Active and inactive are the calls of the source. Unless noted, the rule behind the calls is not given here.

Tests used:
[1] = Cytotoxicity against human dermal fibroblasts expressing wild type GCase at 5 uM after 6 days; assay type: cell-based; conditions: fibroblast, 144 h
Method in brief: (§1)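 Fibroblasts of the stated genotype were seeded at 5000 cells/well. After 1 day they were switched to OPTI-MEM with 5% FBS and treated 6 days with compound. Viability was read by CellTiter-Glo luminescence on a parallel plate.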

[2] = molecular target: Lysosomal alpha-glucosidase (Homo sapiens) (UniProt P10253); assay: Activation of alpha-glucosidase using 4-MU-alpha-glucose as substrate
[3] = test system: Brain; assay: Half life in C57BL/6 mouse brain at 50 mg/kg, ip; assay type: ADME, organism-based; set-up: dose 50 mg/kg, route intraperitoneal; conditions: in vivo
Method in brief: (§2)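 Male C57BL/6 mice, 18−26 g, given a single ip dose of 50 mpk in 20% PEG 400 + 80% (20% HP-β-CD). Plasma, brain and liver were sampled, and brain and liver were homogenized in 3 volumes of PBS pH 7.4 (dilution factor 4). Analysis was by LC−MS/MS. Mean profiles N = 3.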

[4] = Cytotoxicity against human dermal fibroblasts isolated from Gcase N370S carrier at 5 uM after 6 days; assay type: cell-based; conditions: fibroblast, 144 h; method in brief: as §1
[5] = test system: T1, Lysosomal acid glucosylceramidase (Homo sapiens), P04062 [N409S]; assay: Activation of wild type glucocerebrosidase translocation to lysosome in human dermal fibroblast isolated from N370S carrier incubated for 6 days by LAMP2 co-localization-based laser scanning confocal microscopic analysis relative to vehicle-treated control
T1 sequence (whole entry): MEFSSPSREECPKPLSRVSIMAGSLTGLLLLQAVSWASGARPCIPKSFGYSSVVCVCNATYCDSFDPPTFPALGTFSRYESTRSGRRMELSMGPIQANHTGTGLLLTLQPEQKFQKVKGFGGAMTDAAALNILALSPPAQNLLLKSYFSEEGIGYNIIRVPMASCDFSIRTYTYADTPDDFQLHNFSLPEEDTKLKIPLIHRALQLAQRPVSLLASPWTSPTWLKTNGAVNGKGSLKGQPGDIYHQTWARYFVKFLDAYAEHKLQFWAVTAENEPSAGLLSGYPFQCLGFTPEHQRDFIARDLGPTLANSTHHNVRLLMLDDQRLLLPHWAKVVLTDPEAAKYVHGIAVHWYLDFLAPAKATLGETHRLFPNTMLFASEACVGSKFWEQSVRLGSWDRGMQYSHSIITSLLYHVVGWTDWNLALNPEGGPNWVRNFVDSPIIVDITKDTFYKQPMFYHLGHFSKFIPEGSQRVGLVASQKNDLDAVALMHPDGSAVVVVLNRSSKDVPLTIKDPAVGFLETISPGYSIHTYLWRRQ

[6] = test system: T1, Lysosomal acid glucosylceramidase (Homo sapiens), P04062 [N409S]; assay: Activation of Glucocerebrosidase N370S/N370S mutant translocation to lysosome in Gaucher patient dermal fibroblasts incubated for 6 days by LAMP2 colocalization-based laser scanning confocal microscopic analysis relative to vehicle-treated control
Method in brief: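 N370S/N370S Gaucher dermal fibroblasts were treated 6 days at 1, 5 or 25 μM, with DMSO vehicle control. Cells were fixed in 3% paraformaldehyde, permeabilized with Triton-X and stained with anti-GCase R386 (Alexa555), anti-LAMP-2 (Alexa488) and DAPI. Confocal imaging used constant laser settings, scoring GCase/LAMP-2 colocalization.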

[7] = test system: Liver; assay: Half life in C57BL/6 mouse liver at 50 mg/kg, ip; assay type: ADME, organism-based; set-up: dose 50 mg/kg, route intraperitoneal; conditions: in vivo; method in brief: as §2
[8] = test system: Plasma; assay: Tmax in C57BL/6 mouse plasma at 50 mg/kg, ip; assay type: ADME, organism-based; set-up: dose 50 mg/kg, route intraperitoneal; conditions: in vivo; method in brief: as §2
[9] = test system: Liver; assay: Cmax in C57BL/6 mouse liver at 50 mg/kg, ip; assay type: ADME, organism-based; set-up: dose 50 mg/kg, route intraperitoneal; conditions: in vivo; method in brief: as §2
[10] = test system: Liver; assay: Ratio of AUClast in liver to AUClast in plasma in C57BL/6 mouse at 50 mg/kg, ip; assay type: ADME, organism-based; set-up: dose 50 mg/kg, route intraperitoneal; conditions: other tissue; method in brief: as §2
[11] = species: Homo sapiens; assay: Activation of Glucocerebrosidase N370S/N370S mutant translocation to lysosome in Gaucher patient dermal fibroblasts at 5 uM incubated for 6 days by LAMP2 co-localization-based laser scanning confocal microscopic analysis relative to vehicle-treated control
[12] = test system: Liver; assay: Metabolic stability in CD1 mouse liver microsomes assessed as compound remaining at 1 uM after 60 mins by LC/MS/MS analysis in absence of NADPH; assay type: ADME, Microsome; conditions: 1 h
Method in brief: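 Compound at 1 μM was incubated in duplicate with CD-1 mouse liver microsomes at 37 °C in 100 mM potassium phosphate pH 7.4 with 3 mM MgCl₂, with or without 2 mM NADPH, for 60 min. Reaction was quenched in cold acidified MeCN with internal standard. Parent was quantified by LC−MS/MS as percent of time zero.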

[13] = test system: T1, Lysosomal acid glucosylceramidase (Homo sapiens), P04062 [N409S]; assay: Activation of glucocerebrosidase N370S mutant using 4-methylumbelliferone-beta-Glc as substrate incubated for 5 mins prior to substrate addition measured after 30 to 45 mins by HPLC analysis
Method in brief: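 N370S/N370S patient spleen homogenate at 140 μg/well. Compound was tested at 9 concentrations, 1:2 dilutions from 50 μM. Substrate was 2 mM 4MU-Glc or the C12-BODIPY substrate at 25 μM; other conditions as the plate assay. Stopped reactions were separated on C18 HPLC with fluorescence detection: 4MU at 365/440 nm, C12-BODIPY-Cer at 506/540 nm.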

[14] = test system: T1, Lysosomal acid glucosylceramidase (Homo sapiens), P04062 [N409S]; assay: Activation of glucocerebrosidase N370S mutant in Gaucher patient spleen homogenates using 4-methylumbelliferone-Glc as substrate assessed as half-maximal activation concentration incubated for 5 mins prior to substrate addition measured after 30 to 45 mins by fluorimetric analysis; assay type: tissue-based
Method in brief: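 Spleen homogenate (27 μg final) in pH 5 citrate/phosphate buffer with KCl, NaCl, MgCl₂ and 0.01% Tween-20. Compound was titrated 0.5 nM to 58 μM and preincubated 5 min at room temperature. Reaction used 1 mM 4MU-Glc for 30−45 min at 37 °C and was stopped with NaOH/glycine pH 10. Read-out was fluorescence at Ex 365/Em 440 nm. AC₅₀ is the average of N = 2.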

[15] = test system: Plasma; assay: AUClast in C57BL/6 mouse plasma at 50 mg/kg, ip; assay type: ADME, organism-based; set-up: time 0 - last, dose 50 mg/kg, route intraperitoneal; conditions: in vivo; method in brief: as §2
[16] = molecular target: T2, Lysosomal acid glucosylceramidase (Homo sapiens) (UniProt P04062); assay: Activation of wild type glucocerebrosidase translocation to lysosome in human dermal fibroblast incubated for 6 days by LAMP2 colocalization-based laser scanning confocal microscopic analysis relative to vehicle-treated control
T2 sequence (whole entry): T1 sequence (whole entry) with S409N

Q: For `C#Cc1ccc(NC(=O)c2cnn3c(C)cc(C)nc23)cc1`, which Activity [1] is on record?
A: Non-toxic

Q: What about the Activity [2] of the same compound?
A: inactive

Q: And the t1/2 [3]?
A: 18.2 h

Q: What about the Activity [4] of the same compound?
A: Non-toxic

Q: What about the Activity [5] of the same compound?
A: Active

Q: And the Activity [6]?
A: Active

Q: What about the t1/2 [7] of the same compound?
A: 28.9 h

Q: And the Tmax [8]?
A: 15 min

Q: And the Cmax [9]?
A: 17.3 µM

Q: And the “Ratio AUC” value [10]?
A: 12512%

Q: And the Activity [11]?
A: Active

Q: What about the Stability [12] of the same compound?
A: 42%

Q: What about the Activity [13] of the same compound?
A: Dose-dependent effect

Q: What about the Activity [14] of the same compound?
A: 0.36 µM

Q: And the AUClast [15]?
A: 434 ng·h/mL

Q: What about the Activity [16] of the same compound?
A: Active
